Experimental data as given in ChEMBL document CHEMBL1135862, “Bioactive 4-substituted-6-methyl-2-pyrones with promising cytotoxicity against A2780 and K562 cell lines” (Bioorg Med Chem Lett, 2002).

Legend:
Bacillus subtilis [1] = assay: Antimicrobial activity against Bacillus subtilis after 96h incubation; assay type: functional
Procedure, shortened: (§1)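 Agar diffusion on cellulose disks loaded with 200 µg compound each. Bacteria read after 96 h, yeasts after 48 h. Activity is recorded as the radius in mm, or percent, of the inhibition zone. Squalestatin S1 (200 µg/disk) served as control in the yeast assay.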

Saccharomyces cerevisiae = assay: Antimicrobial activity against Saccharomyces cerevisiae after 48 hr incubation; assay type: functional; procedure, shortened: as §1
[2] = system: Schizosaccharomyces pombe; assay: (§2) Antimicrobial activity against Schizosaccharomyces pombe after 48 hr incubation; assay type: functional; set-up: concentration or dose not given beside the values; procedure, shortened: as §1
[3] = system: Schizosaccharomyces pombe; assay: as §2; assay type: functional; procedure, shortened: as §1
Escherichia coli [4] = assay: Antimicrobial activity against the Escherichia coli after 96 hr incubation; assay type: functional; set-up: concentration or dose not given beside the values; procedure, shortened: as §1
K562 = assay: Inhibitory concentration in vitro for cytotoxic activity against K 562 human chronic myelogenous leukemia cells; assay type: functional, cell-based
Procedure, shortened: (§3)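 MTT assay in 96-well plates, seeding 400–1000 cells/well. Cells recover 24 h, then drug in medium is added, three wells per dose. Incubate 5 days at 37 °C in 5% CO₂. Add MTT (3 mg/mL) for 3 h, dissolve formazan in DMSO, read at 540 nm minus 620 nm. Percent growth inhibition per dose comes from duplicate experiments, reported as mean and SD; IC50 is derived from these.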

A2780 = assay: Inhibitory concentration in vitro for cytotoxic activity against A 2780 human ovarian carcinoma cells; assay type: functional, cell-based; procedure, shortened: as §3
Escherichia coli [5] = assay: Antimicrobial activity against Escherichia coli after 96h incubation; assay type: functional; procedure, shortened: as §1
Candida albicans [6] = assay: Antimicrobial activity against Candida albicans after 48 hr incubation; assay type: functional; procedure, shortened: as §1
Bacillus subtilis [7] = assay: Antimicrobial activity against Bacillus subtilis after 96 hr incubation; assay type: functional; set-up: concentration or dose not given beside the values; procedure, shortened: as §1
Staphylococcus aureus [8] = assay: Antimicrobial activity against Staphylococcus aureus after 96h incubation; assay type: functional; procedure, shortened: as §1
Staphylococcus aureus [9] = assay: The compound was evaluated for anti microbial activity against Staphylococcus aureus after 96 hr incubation; assay type: functional; set-up: concentration or dose not given beside the values; procedure, shortened: as §1
Candida albicans [10] = assay: Anti fungal activity against Candida albicans after 48 hr incubation; assay type: functional; set-up: concentration or dose not given beside the values; procedure, shortened: as §1

Structure (SMILES)	Inhibition (Bacillus subtilis [1]) [mm]	Inhibition (Saccharomyces cerevisiae) [mm]	Inhibition [2] [%]	Inhibition [3] [mm]	Inhibition (Escherichia coli [4]) [%]	IC50 (K562) [µM]	IC50 (A2780) [µM]	Inhibition (Escherichia coli [5]) [mm]	Inhibition (Candida albicans [6]) [mm]	Inhibition (Bacillus subtilis [7]) [%]	Inhibition (Staphylococcus aureus [8]) [mm]	Inhibition (Staphylococcus aureus [9]) [%]	Inhibition (Candida albicans [10]) [%]
Cc1cc(CCc2ccccc2)cc(=O)o1	18	0	11.4	10	22.7	> 50	> 50	20	0	20.5	0		
Cc1cc(-c2ccc(C=O)cc2)cc(=O)o1	18	0	15.9	14	17	26	19.2	15	0	20.5	18	20.5	
CCCCCCC#Cc1cc(C)oc(=O)c1	17	0	54.5	48	19.3	20.3	3.4	17	0	19.3	18	20.5	
Cc1cc(-c2ccc(Cl)cc2)cc(=O)o1	18	0		0	22.7	> 50	> 50	20	0	20.5	20	22.7	
CCCCc1cc(C)oc(=O)c1	20	0		0	25	> 50	> 50	22	0	22.7	0		
COc1ccc(-c2cc(C)oc(=O)c2)cc1	17	0	22.7	20	22.7	> 50	> 50	20	0	19.3	0		
CCCCCCCCc1cc(C)oc(=O)c1	19	0	34.1	30	25			22	20	21.6	18	20.5	22.7
Cc1cc(C#CCOC2CCCCO2)cc(=O)o1 (centres undefined)	20	0	20.5	18	19.3	4	2.1	17	13	22.7	30	34.1	14.8
CCOCCc1cc(C)oc(=O)c1				0		> 50	> 50						
CCCCCc1cc(C)oc(=O)c1	23	0	25	22	25	> 50	> 50	22	0	26.1	0		
CCCCCCc1cc(C)oc(=O)c1	21	0	29.5	26	28.4	> 50	> 50	25	11	23.9	0		12.5
Cc1cc(C#Cc2ccc([N+](=O)[O-])cc2)cc(=O)o1	6	0	10.2	9				0	0	6.8	0		
CC(=O)Nc1ccc(C#Cc2cc(C)oc(=O)c2)cc1	6	0		0				0	0	6.8	16	18.2	
Cc1cc(C#Cc2ccccc2)cc(=O)o1	19	0	42	37	22.7	4	1.8	20	0	21.6	0		
CCC/C=C/c1cc(C)oc(=O)c1	16	0	31.8	28	21.6			19	16	18.2	20	22.7	18.2
Cc1cc(-c2ccccc2)cc(=O)o1	18	0		0	22.7	> 50	> 50	20	0	20.5	18	20.5	
Cc1ccc(-c2cc(C)oc(=O)c2)cc1	19	0		0	20.4	> 50	> 50	18	0	21.6	0		
CCCCC#Cc1cc(C)oc(=O)c1	17	0	51.1	45	22.7	15.5	7	20	20	19.3	0		22.7
Cc1cc(/C=C/c2ccccc2)cc(=O)o1	18	0	20.5	18	19.3	> 50	> 50	17	0	20.5	0		
CCCC/C=C/c1cc(C)oc(=O)c1	18	0	45.5	40	20.5			18	24	20.5	0		27.3
